# Source: ChEMBL document CHEMBL1126849, “Synthesis of A-ring fluorinated derivatives of (17 alpha,20E/Z)-[125I]iodovinylestradiols: effect on receptor binding and receptor-mediated target tissue uptake” (J Med Chem, 1993)
# Experiments:
# Conditions in all cases: in vivo
# Rattus norvegicus [1] = experiment: Biodistribution in uterus / spleen, muscle, lungs of immature female rat after 12 hour administration of 3 micro Ci (111 kBq) in the absence of 60 microg estradiol; assay type: ADME, organism-based
# Outline: (§1)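 Immature female Long Evans rats (21–24 days, 45–70 g), 3–5 per group, unanesthetized in retention cages, given 3 μCi (111 kBq) 125I-labeled steroid by lateral tail vein. Vehicle: ethanol diluted with saline containing 1% Tween-80, final ethanol 9%. +E2 group co-injected 60 μg unlabeled estradiol (1 h only). Killed under ether; tissues KCl-washed, weighed, gamma-counted. Output: %ID/g (mean, SE) and uterus to blood or nontarget (muscle, spleen, lungs) ratios.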
# Rattus norvegicus [2] = experiment: Biodistribution in thyroid of immature female rat after 12 hour administration of 3 micro Ci (111 kBq) in the absence of 60 microg estradiol; assay type: ADME, organism-based, Thyroid gland
# Outline: (§2)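 Immature female Long Evans rats (21–24 days, 45–70 g), three to five per group, given 125I-labeled steroid (3 μCi, 111 kBq) by lateral tail vein without anesthesia. Vehicle: ethanol diluted in saline with 1% Tween-80, final ethanol 9%, 0.22 μm filtered. +E2 groups received 60 μg unlabeled estradiol co-injected. Killed under ether at set times; tissues KCl-washed, blotted, weighed, gamma counted; %ID/g, mean with SE.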
# Rattus norvegicus [3] = experiment: Biodistribution in uterus / spleen, muscle, lungs of immature female rat after 3 hour administration of 3 micro Ci (111 kBq) in the absence of 60 microg estradiol; assay type: ADME, organism-based; outline: as §1
# Rattus norvegicus [4] = experiment: Biodistribution in muscle of immature female rat after 5 hour administration of 3 micro Ci (111 kBq) in the absence of 60 microg estradiol; assay type: ADME, organism-based, Muscle tissue; outline: as §2
# Rattus norvegicus [5] = experiment: Biodistribution in uterus of immature female rat after 1 hr administration of 3 micro Ci (111 kBq) in the presence of (+E2); assay type: ADME, organism-based; outline: as §1
# Rattus norvegicus [6] = experiment: Biodistribution in fat of immature female rat after 1 hr administration of 3 micro Ci (111 kBq) in the presence of (+E2); assay type: ADME, organism-based, Adipose tissue
# Outline: (§3)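 Immature female Long Evans rats (21–24 days, 45–70 g), unanesthetized in retention cages, given 3 µCi (111 kBq) 125I-labeled steroid i.v. via lateral tail vein. Vehicle was ethanol diluted in saline containing 1% Tween-80, giving 9% ethanol final. The blocking group received 60 µg unlabeled estradiol co-injected. Rats were killed under ether by axillary bleeding, and tissues were KCl-washed and gamma-counted. Data are %ID/g, mean ± SE, n=3–5.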
# Rattus norvegicus [7] = experiment: Biodistribution in thyroid of immature female rat after 5 hour administration of 3 micro Ci (111 kBq) in the absence of 60 microg estradiol; assay type: ADME, organism-based, Thyroid gland; outline: as §2
# Rattus norvegicus [8] = experiment: Biodistribution in fat of immature female rat after 12 hour administration of 3 micro Ci (111 kBq) in the absence of 60 microg estradiol; assay type: ADME, organism-based, Adipose tissue; outline: as §3
# Rattus norvegicus [9] = experiment: Biodistribution in spleen of immature female rat after 12 hour administration of 3 micro Ci (111 kBq) in the absence of 60 microg estradiol; assay type: ADME, organism-based; outline: as §2
# Rattus norvegicus [10] = experiment: Biodistribution in spleen of immature female rat after 3 hour administration of 3 micro Ci (111 kBq) in the absence of 60 microg estradiol; assay type: ADME, organism-based; outline: as §2
# Rattus norvegicus [11] = experiment: Biodistribution in liver of immature female rat after 12 hour administration of 3 micro Ci (111 kBq) in the absence of 60 microg estradiol; assay type: ADME, organism-based; outline: as §3
# Rattus norvegicus [12] = experiment: Biodistribution in spleen of immature female rat after 5 hour administration of 3 micro Ci (111 kBq) in the absence of 60 microg estradiol; assay type: ADME, organism-based; outline: as §2
# Rattus norvegicus [13] = experiment: Biodistribution in blood of immature female rat after 5 hour administration of 3 micro Ci (111 kBq) in the absence of 60 microg estradiol; assay type: ADME, organism-based; outline: as §3
# Rattus norvegicus [14] = experiment: Biodistribution in uterus of immature female rat after 12 hour administration of 3 micro Ci (111 kBq) in the absence of 60 microg estradiol; assay type: ADME, organism-based; outline: as §1
# Rattus norvegicus [15] = experiment: Biodistribution in kidney of immature female rat after 1 hr administration of 3 micro Ci (111 kBq) in the absence of 60 microg estradiol; assay type: ADME, organism-based; outline: as §3
# Rattus norvegicus [16] = experiment: Biodistribution in thyroid of immature female rat after 3 hour administration of 3 micro Ci (111 kBq) in the absence of 60 microg estradiol; assay type: ADME, organism-based, Thyroid gland; outline: as §2
# Rattus norvegicus [17] = experiment: Biodistribution in uterus / blood of immature female rat after 12 hour administration of 3 micro Ci (111 kBq) in the absence of 60 microg estradiol; assay type: ADME, organism-based
# Outline: (§4)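 Same in vivo procedure: immature female Long Evans rats (21–24 days), three to five per group, 3 μCi (111 kBq) tracer i.v. via tail vein in 9% ethanol/saline/1% Tween-80, ± 60 μg estradiol co-injected at 1 h. Uterus %ID/g (gamma counting) divided by blood, or by nontarget organ (muscle, spleen, lungs), %ID/g to give ratios.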
# Rattus norvegicus [18] = experiment: Biodistribution in uterus / blood of immature female rat after 1 hr administration of 3 micro Ci (111 kBq) in the presence of (+E2); assay type: ADME, organism-based; outline: as §4
# Rattus norvegicus [19] = experiment: Biodistribution in uterus / spleen, muscle, lungs of immature female rat after 5 hour administration of 3 micro Ci (111 kBq) in the absence of 60 microg estradiol; assay type: ADME, organism-based; outline: as §1
# Rattus norvegicus [20] = experiment: Biodistribution in lungs of immature female rat after 5 hour administration of 3 micro Ci (111 kBq) in the absence of 60 microg estradiol; assay type: ADME, organism-based, Lung; outline: as §2
# Rattus norvegicus [21] = experiment: Biodistribution in spleen of immature female rat after 1 hr administration of 3 micro Ci (111 kBq) in the presence of (+E2); assay type: ADME, organism-based; outline: as §2
# Rattus norvegicus [22] = experiment: Biodistribution in liver of immature female rat after 1 hr administration of 3 micro Ci (111 kBq) in the presence of (+E2); assay type: ADME, organism-based; outline: as §3
# Rattus norvegicus [23] = experiment: Biodistribution in blood of immature female rat after 1 hr administration of 3 micro Ci (111 kBq) in the presence of (+E2); assay type: ADME, organism-based; outline: as §3
# Rattus norvegicus [24] = experiment: Biodistribution in uterus / spleen, muscle, lungs of immature female rat after 1 hr administration of 3 micro Ci (111 kBq) in the presence of (+E2); assay type: ADME, organism-based; outline: as §4
# Rattus norvegicus [25] = experiment: Biodistribution in liver of immature female rat after 5 hour administration of 3 micro Ci (111 kBq) in the absence of 60 microg estradiol; assay type: ADME, organism-based; outline: as §3
# Rattus norvegicus [26] = experiment: Biodistribution in kidney of immature female rat after 5 hour administration of 3 micro Ci (111 kBq) in the absence of 60 microg estradiol; assay type: ADME, organism-based; outline: as §3
uterus to nontarget tissue ratio (Rattus norvegicus [1]) [%],ID/g (Rattus norvegicus [2]) [%],"Uterus to nontarget tissue (spleen, muscle, lungs) uptake ratio (Rattus norvegicus [3]) [%]",ID/g (Rattus norvegicus [4]) [%],ID/g (Rattus norvegicus [5]) [%],ID/g (Rattus norvegicus [6]) [%],ID/g (Rattus norvegicus [7]) [%],ID/g (Rattus norvegicus [8]) [%],ID/g (Rattus norvegicus [9]) [%],ID/g (Rattus norvegicus [10]) [%],ID/g (Rattus norvegicus [11]) [%],ID/g (Rattus norvegicus [12]) [%],ID/g (Rattus norvegicus [13]) [%],ID/g (Rattus norvegicus [14]) [%],ID/g (Rattus norvegicus [15]) [%],ID/g (Rattus norvegicus [16]) [%],Uterus-to-blood radioactivity ratio (dimensionless) (Rattus norvegicus [17]) [%],uterus/blood %ID/g ratio (Rattus norvegicus [18]) [%],ID/g (Rattus norvegicus [20]) [%],ID/g (Rattus norvegicus [21]) [%],Structure (SMILES),further results
15.57,217,7.15,0.56,1.14,5.65,114,1.67,0.19,0.91,1.57,0.8,0.39,3.02,1.41,70,17.87,2.68,0.77,1.29,C[C@@H]1Cc2c(ccc(O)c2F)[C@H]2CC[C@@]3(C)[C@@H](CC[C@@]3(O)/C=C/I)[C@H]12,uterus to nontarget tissue ratio (Rattus norvegicus [19]): 9.38%; ID/g (Rattus norvegicus [22]): 5.84%; ID/g (Rattus norvegicus [23]): 0.44%; uterus-to-nontarget tissue uptake ratio (Rattus norvegicus [24]): 0.85%; ID/g (Rattus norvegicus [25]): 3.6%; ID/g (Rattus norvegicus [26]): 0.89%
17.02,898,8.32,0.34,0.5,1.39,380,0.89,0.25,0.72,0.8,0.57,0.36,3.45,1.07,304,16.64,1.16,0.48,0.69,C[C@@H]1Cc2c(ccc(O)c2F)[C@H]2CC[C@@]3(C)[C@@H](CC[C@@]3(O)/C=C\I)[C@H]12,ID/g (Rattus norvegicus [19]): 9.44%; ID/g (Rattus norvegicus [22]): 1.54%; ID/g (Rattus norvegicus [23]): 0.45%; uterus-to-nontarget tissue uptake ratio (Rattus norvegicus [24]): 0.88%; ID/g (Rattus norvegicus [25]): 1.36%; ID/g (Rattus norvegicus [26]): 0.67%
15.99,745,7.35,0.29,0.39,1.58,424,0.84,0.47,0.74,1.69,0.51,0.33,3.84,1.11,202,18.13,1.2,0.37,0.56,C[C@@H]1Cc2cc(O)c(F)cc2[C@H]2CC[C@@]3(C)[C@@H](CC[C@@]3(O)/C=C\I)[C@H]12,uterus to nontarget tissue ratio (Rattus norvegicus [19]): 8.94%; ID/g (Rattus norvegicus [22]): 1.83%; ID/g (Rattus norvegicus [23]): 0.32%; uterus-to-nontarget tissue uptake ratio (Rattus norvegicus [24]): 0.76%; ID/g (Rattus norvegicus [25]): 2.51%; ID/g (Rattus norvegicus [26]): 0.54%

# More lines, now with the values behind:
Structure (SMILES),uterus to nontarget tissue ratio (Rattus norvegicus [1]) [%],ID/g (Rattus norvegicus [2]) [%],"Uterus to nontarget tissue (spleen, muscle, lungs) uptake ratio (Rattus norvegicus [3]) [%]",ID/g (Rattus norvegicus [4]) [%],ID/g (Rattus norvegicus [5]) [%],ID/g (Rattus norvegicus [6]) [%],ID/g (Rattus norvegicus [7]) [%],ID/g (Rattus norvegicus [8]) [%],ID/g (Rattus norvegicus [9]) [%],ID/g (Rattus norvegicus [10]) [%],ID/g (Rattus norvegicus [11]) [%],ID/g (Rattus norvegicus [12]) [%],ID/g (Rattus norvegicus [13]) [%],ID/g (Rattus norvegicus [14]) [%],ID/g (Rattus norvegicus [15]) [%],ID/g (Rattus norvegicus [16]) [%],Uterus-to-blood radioactivity ratio (dimensionless) (Rattus norvegicus [17]) [%],uterus/blood %ID/g ratio (Rattus norvegicus [18]) [%],ID/g (Rattus norvegicus [20]) [%],ID/g (Rattus norvegicus [21]) [%],further results
C[C@@H]1Cc2cc(O)c(F)cc2[C@H]2CC[C@@]3(C)[C@@H](CC[C@@]3(O)/C=C/I)[C@H]12,2.55,446,3,0.21,0.39,1.48,203,0.92,0.12,0.43,1,0.18,0.17,0.35,0.63,197,2.99,1.34,0.22,0.45,uterus to nontarget tissue ratio (Rattus norvegicus [19]): 3.61%; ID/g (Rattus norvegicus [22]): 2.28%; ID/g (Rattus norvegicus [23]): 0.29%; uterus-to-nontarget tissue uptake ratio (Rattus norvegicus [24]): 1.09%; ID/g (Rattus norvegicus [25]): 1.38%; ID/g (Rattus norvegicus [26]): 0.26%
CO[C@H]1C[C@@]2(C)[C@@H](CC[C@@]2(O)/C=C\I)[C@@H]2CCc3c(ccc(O)c3F)[C@H]21,19.35,4651,11.77,0.4,1.06,1.82,2369,0.47,0.7,0.72,0.83,0.66,0.51,8.31,1.64,1446,34.58,1.3,0.51,1.28,uterus to nontarget tissue ratio (Rattus norvegicus [19]): 21.03%; ID/g (Rattus norvegicus [22]): 2.77%; uterus-to-nontarget tissue uptake ratio (Rattus norvegicus [24]): 1.11%; ID/g (Rattus norvegicus [25]): 1.42%; ID/g (Rattus norvegicus [26]): 1.08%
CO[C@H]1C[C@@]2(C)[C@@H](CC[C@@]2(O)/C=C/I)[C@@H]2CCc3cc(O)c(F)cc3[C@H]21,6.75,571,8.2,0.45,0.81,4.31,412,0.45,0.18,0.8,1.48,0.82,0.32,1.2,1.44,355,10.45,1.6,0.51,1.04,uterus to nontarget tissue ratio (Rattus norvegicus [19]): 8.56%; ID/g (Rattus norvegicus [23]): 0.51%; uterus-to-nontarget tissue uptake ratio (Rattus norvegicus [24]): 0.86%; ID/g (Rattus norvegicus [25]): 3.11%; ID/g (Rattus norvegicus [26]): 1.52%
